Measurements reported in PMC5267326 (Chemical Science, 2015).

Assays:
[1] = cited from earlier work
[2] = system: soluble RAGE (sRAGE) binding to cell surface HS; assay: Inhibition of sRAGE binding to cell surface HS on CHO cells; conditions: for sRAGE binding inhibition at 10 μM (in words): 10 μM compound, cell surface HS
Outline: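 CHO cells lifted enzyme-free and washed in PBS. Test compound at 10 μM pre-incubated in PBS/0.1% BSA for 10 min on ice. Biotinylated sRAGE (2 μg mL−1) added for 1 h on ice. After washing, bound protein detected with streptavidin-PE-Cy5 or streptavidin-Cy5 by flow cytometry as geometric mean fluorescence. Reported relative to no-compound binding, means ± SD.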

[3] = system: FGF2 binding to cell surface heparan sulfate (wild-type CHO cells); assay: Inhibition of FGF2 binding to cell surface HS on wild-type CHO cells; conditions: for IC50: read-out: IC50 against FGF2 binding, biotinylated FGF2 2.5 nM, on ice, mean ± SD of n = 3–4; for inhibition of FGF2 binding (in words): up to 100 μM
Outline: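 Wild-type CHO cells grown to confluence in F12/10% FBS, lifted enzyme-free and washed in PBS. Pre-incubated with test compound in PBS/0.1% BSA for 10 min on ice. Biotinylated FGF2 (2.5 nM) added for 30 min on ice. After washing, detected with streptavidin-PE-Cy5 or streptavidin-Cy5 by flow cytometry as geometric mean fluorescence. Expressed as % of binding without compound and plotted against concentration.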

[4] = In vivo neutralization of fondaparinux in mice; conditions: fondaparinux 0.5 mg kg^–1 s.c., 16 mg kg^–1 i.v.
Outline: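 Wild-type mice (8 weeks, ~20–30 g), n = 3 per group. Baseline tail bleed 30 min before dosing. Fondaparinux 0.5 mg kg−1 in PBS given s.c. After 10 min, tail-vein i.v. dosing of test compound (16 mg kg−1, DMSO–water), DMSO–H2O vehicle or protamine (16 mg kg−1, PBS). Blood drawn 5 min later into 3.2% citrate. Plasma anti-FXa colorimetric assay (405 nm) read against a calibration curve. Means ± SD.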

Row | Compound | sRAGE binding inhibition at 10 μM (in words) [2] | IC50 [3] [µM] | other results
1 | Nc1ccnc2ccccc12 [4-aminoquinoline] | – | – | pKa of the protonated form [1]: ~8.5
2 | CC(=O)Nc1ccc2nc(C)cc(N)c2c1 [Acetyl-hemisurfen (3), 6-acetamido-4-aminoquinaldine] | no inhibitory activity | > 100 | IC50 ([2]; read-out: IC50 inhibition of sRAGE binding to HS, CHO cells, biotinylated sRAGE 2 μg mL^–1): > 100 µM; inhibition of FGF2 binding (in words) [3]: did not inhibit
3 | Cc1ccc2cc(NC(=O)Nc3ccc4nc(C)ccc4c3)ccc2n1 [Deaminated surfen (6), 1,3-Bis(2-methylquinolin-6-yl)urea] | no inhibitory activity | > 100 | –
4 | Cc1cc(N)c2cc(NC(N)=O)ccc2n1 [Hemisurfen (2), 4-Amino-2-methyl-6-quinolyl-urea] | no inhibitory activity | > 100 | inhibition of FGF2 binding (in words) [3]: did not inhibit
5 | COc1cc(C)nc2ccc(NC(=O)Nc3ccc4nc(C)cc(OC)c4c3)cc12 [Methoxy surfen (5), 1,3-bis(4-methoxy-2-methyl-quinolin-6-yl)urea] | – | > 100 | –
6 | Cc1cc(N)c2cc(NC(=S)Nc3ccc4nc(C)cc(N)c4c3)ccc2n1 [Thio surfen (4), N,N′-bis-(4-amino-2-methyl-6-quinolyl)-thiourea] | – | 8 ± 0.2 | –
7 | protamine | – | – | neutralizing fondaparinux in vivo (in words) [4]: ineffective
